# Screens: PubChem BioAssay, Broad Institute
# GASC1 inh = inhibitors of human demethylase GASC-1 KDM4C. Q9H3R0. GST-KDM4C 2-372, H3K9me3 peptide, LANCE TR-FRET. inhibition, % at 12.5 µM. 96,000 tested, 0.15% active. AID 720574;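 active = mean replicate inhibition above about 25%, with at least 55% of replicates also reaching it, limit read from the data, passing the limit was not always enough; inconclusive = only one of those two conditions met; inactive = neither condition met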
#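 Assay system: GST-GASC-1 enzyme fragment 2-372 | Amount: 10 nM enzyme | Medium: HEPES buffer, pH 7.5, plus ascorbate | Reagent: H3K9me3 peptide substrate, Fe(II), 2-oxoglutarate | Doses: Single-point compound screen | Incubation: 30 min demethylation and 1 h detection at room temperature | Measured by: LANCE TR-FRET, excitation 340 nm, emissions 618 and 671 nm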
# IDH1 R132H inh = inhibitors of human IDH1 R132H; IDH1 R132H reductase, diaphorase/resazurin fluorescence, 60 min; inhibition, % at 10 µM; 70,000 tested, 0.18% active; AID 624101; in the data active = inhibition above about 34%; inconclusive = no clear call, values can overlap the other calls; inactive = below about 11%;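 note: 0% = DMSO and 100% = no enzyme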
# Target sequence (O75874 whole entry R132H): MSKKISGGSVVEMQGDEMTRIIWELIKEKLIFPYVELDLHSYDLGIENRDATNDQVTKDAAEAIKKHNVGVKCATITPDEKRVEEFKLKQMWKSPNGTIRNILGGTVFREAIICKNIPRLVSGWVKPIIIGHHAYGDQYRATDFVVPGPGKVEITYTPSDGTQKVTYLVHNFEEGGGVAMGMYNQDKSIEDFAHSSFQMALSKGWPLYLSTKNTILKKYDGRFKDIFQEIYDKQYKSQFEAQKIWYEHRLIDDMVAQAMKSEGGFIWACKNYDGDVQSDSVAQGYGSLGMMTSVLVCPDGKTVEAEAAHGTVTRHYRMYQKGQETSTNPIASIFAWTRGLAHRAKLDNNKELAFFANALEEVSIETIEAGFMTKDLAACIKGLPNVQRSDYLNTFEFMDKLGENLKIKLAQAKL
# T cruzi growth-1 = T. cruzi proliferation inhibition; T. cruzi beta-gal in NIH3T3, GalScreen luminescence, 90 h; inhibition, % at 8.34 µM; 77,000 tested, 5.9% active; AID 624255;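 active = mean inhibition above about 93%, with at least 55% of replicates each passing it, limit read from the data, passing the limit was not always enough; inconclusive = only one of those two conditions holds; inactive = neither condition holds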
# T cruzi growth-2 = inhibitors of T. cruzi proliferation | inhibition, % at 8.35 µM | T. cruzi beta-gal in NIH3T3, GalScreen luminescence, 90 h | shares compounds with T cruzi growth-1 | AID 651739 | 5,600 tested, 72% active;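 active = mean replicate inhibition above about 95% and at least 55% of replicates individually reaching it, limit read from the data; inconclusive = only one of the two criteria is met; inactive = neither criterion is met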
# T cruzi growth-3 = Trypanosoma cruzi proliferation inhibition. shares compounds with T cruzi growth-1. T. cruzi beta-gal in NIH3T3, GalScreen luminescence, 90 h. inhibition, % at 2.09 µM. 5,600 tested, 21% active;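 active = mean inhibition above about 95%, with at least 55% of replicates also reaching it, limit read from the data; inconclusive = meets just one of the two conditions; inactive = meets neither condition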;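 note: plate controls were neutral control median for no effect and positive control median for full effect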
# 3T3 cytotox = cytotoxicity in mouse NIH/3T3 fibroblasts | shares compounds with T cruzi growth-1 | NIH/3T3 viability, CellTiter-Glo ATP luminescence, 90 h | cytotoxicity (signal decrease), % at 8.35 µM | 5,600 tested, 14% active | AID 651742;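 active = mean signal decrease across replicates above about 35% based on untreated-well scatter, with enough replicates individually passing, limit read from the data; inconclusive = no rule stated though some were filed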;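 note: 0% = median of neutral control wells and 100% = median of positive control wells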
# 3T3 cytotox 2 = cytotoxicity in mouse NIH/3T3 fibroblasts; inhibition, % at 24.9 µM; shares compounds with T cruzi growth-1; 5,600 tested, 56% active; AID 651744; NIH/3T3 viability, CellTiter-Glo ATP luminescence, 90 h;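 active = mean loss of cell viability signal at or above a set limit, and enough replicates individually reaching it; inconclusive = meets only the mean limit or only the replicate share; inactive = meets neither condition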;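 note: 0% = median of neutral control wells and 100% = median of positive control wells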
# * hit, by the source's call; u = inconclusive; x = no result shown. The entries come from a sample that favours hits as a whole.
SMILES,GASC1 inh,IDH1 R132H inh,T cruzi growth-1,T cruzi growth-2,T cruzi growth-3,3T3 cytotox,3T3 cytotox 2
Cc1occc1-c1nnc2sc(-c3ccc(-c4ccccc4[N+](=O)[O-])o3)nn12,x,0,x,x,x,x,x
C[C@@H]1CN([C@@H](C)CO)C(=O)c2c(c3ccccc3n2C)-c2ccccc2CO[C@H]1CN(C)S(=O)(=O)c1ccsc1,-3,x,u,108*,54,6,47*
C[C@@H]1CN([C@H](C)CO)C(=O)c2cc(NC(=O)Nc3ccc4c(c3)OCO4)ccc2O[C@@H](C)CCCCO[C@H]1CN(C)Cc1ccc2c(c1)OCO2,0,x,x,x,x,x,x
CN(C)CC(=O)N1CCCCN2[C@@H](CO)[C@@H](c3ccc(-c4ccccc4)cc3)[C@@H]2C1,0,x,82,x,x,x,x
CS(=O)(=O)N1[C@H](CO)[C@@H](c2ccc(C#CC3CCCC3)cc2)[C@@H]1C#N,-4,x,89,x,x,x,x
CCc1c(O)nc(SCC(=O)Nc2ccc(OC)cc2)n(-c2ccccc2)c1=O,x,0,x,x,x,x,x
O=C(C[C@@H]1C[C@H]2c3cc(NC(=O)c4ccc5c(c4)OCO5)ccc3O[C@H]2[C@H](CO)O1)NCc1ccc(Oc2ccccc2)cc1,-2,0,113*,103*,20,69*,51*
OC[C@@H]1[C@H](c2ccc(C#CC3(O)CCCC3)cc2)[C@H]2CN(Cc3ccncc3)CCCCN12,0,x,90,x,x,x,x
C[C@H]1CN([C@@H](C)CO)C(=O)c2cccc(NC(=O)Nc3ccc(C(F)(F)F)cc3)c2O[C@H]1CN(C)Cc1ccc(C(F)(F)F)cc1,-1,x,94,x,x,x,x
O=S(=O)(c1ccccc1F)N1C[C@H]2[C@@H](c3ccccc31)[C@@H](CO)N2Cc1ccc2c(c1)OCO2,-8,x,99*,103*,100*,25,-15
Cn1cnc(S(=O)(=O)N2CCCCN3[C@H](CO)[C@@H](c4ccc(-c5ccccc5)cc4)[C@@H]3C2)c1,-1,x,100*,65,-2,11,28*
C[C@H](CO)N1C[C@H](C)[C@@H](CN(C)Cc2ccncc2)Oc2cc(C#CCN(C)C)ccc2S1(=O)=O,4,5,7,x,x,x,x
COc1cccc(NC(=O)N(C)C[C@H]2Oc3ncc(C#Cc4ccccc4)cc3C(=O)N([C@@H](C)CO)C[C@H]2C)c1,x,x,u,105*,52,2,38*
COc1ccccc1NC(=O)N[C@H]1CC[C@@H](CCn2cc(-c3ccccc3OC)nn2)O[C@H]1CO,x,0,113*,69,41,-13,9
CN(C)CC(=O)Nc1ccc2c(c1)[C@H]1C[C@@H](CC(=O)NCC3CC3)O[C@@H](CO)[C@H]1O2,-3,0,-5,x,x,x,x
COc1ccc(NC(=O)N2CCCCN3[C@@H](CO)[C@@H](c4ccc(C#Cc5ccccc5)cc4)[C@@H]3C2)cc1,x,x,70,x,x,x,x
O=C(NC[C@H]1N[C@H](CO)[C@@H]1c1ccc(-c2ccccc2F)cc1)c1ccccc1,-1,x,u,96*,11,2,105*
Cc1nn(C(=O)Cn2cc([N+](=O)[O-])cn2)c(C)c1Br,x,0,x,x,x,x,x
CC(NS(=O)(=O)c1ccc(Br)cc1)C(=O)Nc1ccc(Cl)cc1Cl (stereo unspecified),x,0,x,x,x,x,x
C[C@H]1CCCCO[C@H](CN(C)Cc2ccc3c(c2)OCO3)[C@@H](C)CN([C@@H](C)CO)C(=O)c2cc(NC(=O)NC3CCCCC3)ccc2O1,-1,x,100*,108*,51,18,102*
CCC(C)(C)C(=O)N1CCC(C(=O)OC)CC1,x,0,x,x,x,x,x
O=C(C1CCC1)N1CCCCN2[C@@H](CO)[C@H](c3ccc(C#CC4CCCC4)cc3)[C@@H]2C1,x,x,98*,104*,92,40*,105*
Cc1ccccc1S(=O)(=O)N1CC[C@@H]2[C@H]1c1cc(-c3cccc(F)c3)ccc1N[C@@H]2CO,0,x,107*,100*,48,28,106*
COc1cc(OC)cc(-c2nnc(SCC(=O)Nc3ccc(Cl)cc3)n2-c2ccc(F)cc2)c1,x,0,x,x,x,x,x
Cc1cccc(OCCn2c(C(C)O)nc3ccccc32)c1 (stereo unspecified),x,0,x,x,x,x,x
SMILES,GASC1 inh,IDH1 R132H inh,T cruzi growth-1,T cruzi growth-2,T cruzi growth-3,3T3 cytotox,3T3 cytotox 2
Cc1ccc(-c2ccc([C@H]3[C@@H](CO)N4CCCCN(S(=O)(=O)c5cccc(C)c5)C[C@@H]34)cc2)cc1,x,x,85,x,x,x,x
COCC(=O)Nc1ccc2c(c1)OC[C@@H](C)N(Cc1cc(F)ccc1F)C[C@@H](C)[C@H](OC)CN(C)C2=O,0,0,47,x,x,x,x
CCCC#Cc1ccc([C@H]2[C@H](CO)N3CCCCN(Cc4cncnc4)C[C@@H]23)cc1,0,x,55,x,x,x,x
CCS(=O)(=O)Nc1ccc2c(c1)C(=O)N(C)[C@@H]1CC[C@@H](CC(=O)N[C@@H]3CCN(Cc4ccccc4)C3)O[C@@H]1CO2,0,x,27,x,x,x,x
C[C@@H]1CN([C@H](C)CO)C(=O)c2cc(NC(=O)NC3CCCCC3)ccc2O[C@@H](C)CCCCO[C@H]1CN(C)C(=O)Nc1ccc2c(c1)OCO2,-1,4,23,x,x,x,x
Cc1ncc2ccccc2c1C#N,x,-1,x,x,x,x,x
O=C(CCCCCCC(=O)Nc1ccccc1O)N/N=C/c1ccco1,x,0,x,x,x,x,x
